The record followed here is ChEMBL document CHEMBL4428098, “Facile synthesis of autophagonizer and evaluation of its activity to induce autophagic cell death in apoptosis-defective cell line” (Bioorg Med Chem Lett, 2016).

The structures appear in SMILES notation. Calls of active or inactive are those of the source. The rule behind the calls is not given here.

For experiment [1], the system named is HeLa. Kind of experiment: Induction of autophagic cell death in human HeLa cells after 24 hrs by MTT assay. In kind it is functional, cell-based. The method, boiled down:
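MTT viability assay in HeLa cells after 24 h treatment over a log concentration range, with DMSO vehicle control. Viable cells normalized to DMSO-treated cells as percent viability. EC50 estimated from a sigmoidal dose–response curve.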

The subject of experiment [2] is MEF. Kind of experiment: Induction of autophagy in wild-type MEF assessed as autophagosome formation at 2 to 4 uM after 15 hrs by Cyto-ID reagent/ Hoechst 33342 staining based fluorescence assay. Format: functional, cell-based. The conditions noted are these: Mus musculus. An outline of the steps: (§1)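 Wild-type and Bax/Bak double-knockout MEFs treated 15 h at the indicated concentrations alongside DMSO vehicle. Stained with Cyto-ID reagent (green) for autophagosomes and MDC (blue) for acidic vacuoles, then imaged.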

For experiment [3], the system named is MEF. Kind of experiment: Induction of autophagy in Bax/Bak double knockout MEF assessed as autophagosome formation at 2 to 4 uM after 15 hrs by Cyto-ID reagent/ Hoechst 33342 staining based fluorescence assay. Format: functional, cell-based. The note with it: Mus musculus. An outline of the steps:
as §1

For experiment [4], the system named is MEF. Kind of experiment: Induction of autophagy in wild-type MEF assessed as accumulation of acidic vacuoles at 2 to 4 uM after 15 hrs by MDC/Hoechst 33342 staining based fluorescence assay. The conditions noted are these: Mus musculus. In kind it is functional, cell-based. An outline of the steps:
as §1

Experiment [5] relates to MEF. Kind of experiment: Induction of autophagy in Bax/Bak double knockout MEF assessed as accumulation of acidic vacuoles at 2 to 4 uM after 15 hrs by MDC/Hoechst 33342 staining based fluorescence assay. Format: functional, cell-based. The conditions noted are these: Mus musculus. An outline of the steps:
as §1

For experiment [6], the system named is MEF. Kind of experiment: Induction of autophagy in wild-type MEF assessed as conversion of LC3-1 to LC3-2 at 2.5 to 5 uM after 15 hrs by Western blot analysis. Format: functional, cell-based. The conditions noted are these: Mus musculus. The method, boiled down: (§2)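 Wild-type and Bax/Bak double-knockout MEFs treated 15 h at the indicated concentrations with DMSO vehicle control. LC3-I to LC3-II conversion assessed by immunoblot.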

The test system of experiment [7] is MEF. The experiment can be described thus: Induction of autophagy in Bax/Bak double knockout MEF assessed as conversion of LC3-1 to LC3-2 at 2.5 to 5 uM after 15 hrs by Western blot analysis. In kind it is functional, cell-based. The conditions noted are these: Mus musculus. The method, boiled down: as §2
Experiment [8] has as its system HeLa. Kind of experiment: Induction of autophagy in human HeLa cells assessed as acidic vacuoles at 3 to 25 uM after 24 hrs by MDC/Hoechst 33342 staining based fluorescence assay. In kind it is functional, cell-based. The method, boiled down: (§3)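 Acidic vacuoles in HeLa cells after 24 h exposure, with DMSO vehicle control. Cells stained with MDC and imaged under the DAPI filter.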

For experiment [9], the system named is HeLa. Kind of experiment: Induction of autophagy in human HeLa cells assessed as accumulation of acidic vacuoles at 3 and 25 uM after 24 hrs by MDC/Hoechst 33342 staining based fluorescence assay. In kind it is functional, cell-based. An outline of the steps: as §3
Experiment [10] concerns MEF. Kind of experiment: Induction of autophagic cell death in wild-type MEF after 15 hrs by MTT assay. The note with it: Mus musculus.
In experiment [11] the test system is MEF. The experiment can be described thus: Induction of autophagic cell death in Bax/Bak double knockout MEF after 15 hrs by MTT assay. The note with it: Mus musculus.
The subject of experiment [12] is HeLa. Kind of experiment: Induction of autophagy in human HeLa cells assessed as autophagosome formation after 24 hrs by Cyto-ID reagent/ Hoechst 33342 staining based fluorescence assay. In kind it is functional, cell-based. An outline of the steps:
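HeLa cells treated 24 h at various doses, DMSO as vehicle control. Stained with Hoechst 33342 and green Cyto-ID reagent and imaged under DAPI and GFP filters. Plate read at 340/480 nm (Hoechst) and 480/539 nm (Cyto-ID) Ex/Em. Cyto-ID fluorescence per cell taken relative to DMSO-treated cells, and a sigmoidal dose–response curve constructed.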

In experiment [13] the test system is HeLa. The experiment can be described thus: Induction of autophagy in human HeLa cells assessed as accumulation of acidic vacuoles after 24 hrs by MDC/Hoechst 33342 staining based fluorescence assay. In kind it is functional, cell-based. The method, boiled down: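 HeLa cells exposed 24 h over a dose range with DMSO vehicle control, then stained with MDC for acidic vacuoles. Fluorescence read at 335/512 nm (Ex/Em) and normalized to viable cell number from a parallel MTT assay. Per-cell signal expressed relative to DMSO-treated cells as fold intensity. Sigmoidal dose–response curve fitted.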

Experiment [14] relates to HeLa. The experiment can be described thus: Induction of autophagic cell death in human HeLa cells at 8 uM after 24 hrs by MTT assay relative to control. Format: functional. An outline of the steps: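 HeLa cells exposed 24 h to compound at graded concentrations with DMSO vehicle control; viability read by MTT assay and viable cell number normalized against DMSO-treated cells to give percent viable cells.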

The subject of experiment [15] is HeLa. The experiment can be described thus: Induction of autophagy in human HeLa cells assessed as accumulation of LC3-2 at 2.5 to 5 uM after 24 hrs by Western blot analysis. In kind it is functional, cell-based. The method, boiled down: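 Immunoblot of HeLa lysates for LC3-I to LC3-II conversion after 24 h treatment, with DMSO vehicle control and actin probed as reference.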

Consider `O=C(NCCC1CCCC1)c1coc(CSc2nc3sc4c(c3c(=O)n2Cc2ccccc2)CCCC4)n1`, for which the EC50 in the experiment on HeLa [1] stood at 25 µM; in the experiment on MEF [10], 28.6 µM; with MEF [11] it was 24.2 µM. Further, the outcome in the experiment with MEF [2], in the experiment on MEF [3], in the experiment with MEF [4], in the experiment with MEF [5], in the experiment with MEF [6] and in the experiment on MEF [7] was inactive. The result in the experiment with HeLa [8] and in the experiment on HeLa [9] was inactive.

As for `O=C(NCCN1CCCC1)c1coc(CSc2nc3sc4c(c3c(=O)n2Cc2ccccc2)CCCC4)n1`, in the experiment with HeLa [12], the Activity entry was “Dose-dependent effect”. In addition, the EC50 in the experiment with HeLa [12] is 3.5 µM; with HeLa [13], 1.3 µM; in the experiment with HeLa [1] it was 3.5 µM; in the experiment with MEF [10], 2.1 µM; with MEF [11] it was 2.2 µM. The “fold change (FC)” value in the experiment on HeLa [14] worked out at 5. In addition, the outcome in the experiment on HeLa [15], in the experiment with MEF [2], in the experiment with MEF [3], with MEF [4], with MEF [5] and in the experiment on MEF [6] was Active. Besides, in the experiment with MEF [7], the result was Active.
